Laboratory results taken from ChEMBL document CHEMBL1157268, “ent-Labdane diterpenoids from Andrographis paniculata” (2006).
Calls of active or inactive are those of the source. The calls are words filed in the database; no cut-off is given here.

Experiments:
Bacillus subtilis = assay: Antimicrobial activity against Bacillus subtilis at 10 ug/ml by disk diffusion assay; type: functional; settings: for zone of inhibition at 10 µg/mL: read-out: IZ
Method in brief: (§1)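 Qualitative screen on agar plates: each diterpenoid applied to disks at 10 µg/mL and tested in parallel against eight strains (B. subtilis, S. aureus, E. coli, M. luteus, S. lutea, C. albicans, C. sake, A. niger). Growth inhibition was scored as a clear inhibition zone around the disk, with zone diameter in mm as the read-out.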

Staphylococcus aureus = assay: Antimicrobial activity against Staphylococcus aureus at 10 ug/ml by disk diffusion assay; type: functional, organism-based; method in brief: as §1
Escherichia coli = assay: Antimicrobial activity against Escherichia coli at 10 ug/ml by disk diffusion assay; type: functional, organism-based; method in brief: as §1
Micrococcus luteus = assay: Antimicrobial activity against Micrococcus luteus at 10 ug/ml by disk diffusion assay; type: functional, organism-based; method in brief: as §1
Candida albicans = assay: Antimicrobial activity against Candida albicans at 10 ug/ml by disk diffusion assay; type: functional, organism-based; method in brief: as §1
[Candida] sake = Antimicrobial activity against Candida sake at 10 ug/ml by disk diffusion assay; type: functional, organism-based; method in brief: as §1
Aspergillus niger = assay: Antimicrobial activity against Aspergillus niger at 10 ug/ml by disk diffusion assay; type: functional, organism-based; method in brief: as §1

C=C1CC[C@H]2[C@@](C)(CC[C@@H](O)[C@@]2(C)CO)[C@@H]1C(=O)/C=C1\CCOC1=O
Activity (Bacillus subtilis): inactive
Activity (Staphylococcus aureus): inactive
Activity (Escherichia coli): inactive
Activity (Micrococcus luteus): inactive
Activity (Candida albicans): inactive
Activity ([Candida] sake): inactive
Activity (Aspergillus niger): inactive

C=C1CC[C@@H]2[C@](C)(CO)[C@H](O)CC[C@@]2(C)[C@@H]1C[C@@H](O)C1=CCOC1=O
zone of inhibition at 10 µg/mL (Bacillus subtilis): 7 mm
Activity (Staphylococcus aureus): inactive
Activity (Escherichia coli): inactive
Activity (Micrococcus luteus): inactive
Activity (Candida albicans): inactive
Activity ([Candida] sake): inactive
Activity (Aspergillus niger): inactive

C=C1CC[C@@H]2[C@](C)(CO)[C@H](O)CC[C@@]2(C)[C@@H]1/C=C/C1=CCOC1=O
zone of inhibition at 10 µg/mL (Bacillus subtilis): 7 mm
Activity (Staphylococcus aureus): inactive
Activity (Escherichia coli): inactive
Activity (Micrococcus luteus): inactive
Activity (Candida albicans): inactive
Activity ([Candida] sake): inactive
Activity (Aspergillus niger): inactive

C=C1CCC2C(C)(CO)C(O)CCC2(C)C1/C=C/C1=CC(C2(CCC3=CCOC3=O)C(=C)CCC3C(C)(CO)C(O)CCC32C)OC1=O (stereo not given)
Activity (Bacillus subtilis): inactive
Activity (Staphylococcus aureus): inactive
Activity (Escherichia coli): inactive
Activity (Micrococcus luteus): inactive
Activity (Candida albicans): inactive
Activity ([Candida] sake): inactive
Activity (Aspergillus niger): inactive

C=C1CC[C@@H]2[C@](C)(CO[C@@H]3O[C@H](CO)[C@@H](O)[C@H](O)[C@H]3O[C@@H]3OC[C@](O)(CO)[C@H]3O)CCC[C@@]2(C)[C@@H]1CCC1=CCOC1=O
Activity (Bacillus subtilis): inactive
Activity (Staphylococcus aureus): inactive
Activity (Escherichia coli): inactive
Activity (Micrococcus luteus): inactive
Activity (Candida albicans): inactive
Activity ([Candida] sake): inactive
Activity (Aspergillus niger): inactive

C=C1CC[C@@H]2[C@](C)(CO)[C@H](O[C@@H]3O[C@H](CO)[C@@H](O)[C@H](O)[C@H]3O)CC[C@@]2(C)[C@@H]1C/C=C1/C(=O)OC[C@H]1O
Activity (Bacillus subtilis): inactive
Activity (Staphylococcus aureus): inactive
Activity (Escherichia coli): inactive
Activity (Micrococcus luteus): inactive
Activity (Candida albicans): inactive
Activity ([Candida] sake): inactive
Activity (Aspergillus niger): inactive

C=C1CC[C@@H]2[C@](C)(CO[C@@H]3O[C@H](CO)[C@@H](O)[C@H](O)[C@H]3O)[C@H](O)CC[C@@]2(C)[C@@H]1CCC1=CCOC1=O
Activity (Bacillus subtilis): inactive
Activity (Staphylococcus aureus): inactive
Activity (Escherichia coli): inactive
Activity (Micrococcus luteus): inactive
Activity (Candida albicans): inactive
Activity ([Candida] sake): inactive
Activity (Aspergillus niger): inactive

C=C1CC[C@H]2[C@@](C)(CCC[C@@]2(C)C(=O)O[C@@H]2O[C@H](CO)[C@@H](O)[C@H](O)[C@H]2O)[C@@H]1CC/C(=C/CO)CO
Activity (Bacillus subtilis): inactive
Activity (Staphylococcus aureus): inactive
Activity (Escherichia coli): inactive
Activity (Micrococcus luteus): inactive
Activity (Candida albicans): inactive
Activity ([Candida] sake): inactive
Activity (Aspergillus niger): inactive

C=C1CC[C@@H]2[C@](C)(CO)[C@H](O)CC[C@@]2(C)[C@@H]1C[C@@H](O)C1C(=O)OC[C@H]1O (stereo not given in full)
Activity (Bacillus subtilis): inactive
Activity (Staphylococcus aureus): inactive
Activity (Escherichia coli): inactive
Activity (Micrococcus luteus): inactive
Activity (Candida albicans): inactive
Activity ([Candida] sake): inactive
Activity (Aspergillus niger): inactive

C=C1CC[C@@H]2[C@](C)(CO[C@@H]3O[C@H](CO)[C@@H](O)[C@H](O)[C@H]3O)CCC[C@@]2(C)[C@@H]1CCC1=CCOC1=O
Activity (Bacillus subtilis): inactive
Activity (Staphylococcus aureus): inactive
Activity (Escherichia coli): inactive
Activity (Micrococcus luteus): inactive
Activity (Candida albicans): inactive
Activity ([Candida] sake): inactive
Activity (Aspergillus niger): inactive

C=C1CC[C@@H]2[C@](C)(CO)[C@H](O)CC[C@@]2(C)[C@@H]1C(O)/C=C1\CCOC1=O (stereo not given in full)
Activity (Bacillus subtilis): inactive
Activity (Staphylococcus aureus): inactive
Activity (Escherichia coli): inactive
Activity (Micrococcus luteus): inactive
Activity (Candida albicans): inactive
Activity ([Candida] sake): inactive
Activity (Aspergillus niger): inactive

C[C@]1(CO)[C@H]2CC[C@]3(CO3)[C@@H](CCC3=CCOC3=O)[C@]2(C)CC[C@H]1O
Activity (Bacillus subtilis): inactive
Activity (Staphylococcus aureus): inactive
Activity (Escherichia coli): inactive
Activity (Micrococcus luteus): inactive
Activity (Candida albicans): inactive
Activity ([Candida] sake): inactive
Activity (Aspergillus niger): inactive

C=C1CC[C@@H]2[C@](C)(CO)[C@H](O)CC[C@@]2(C)[C@@H]1C/C=C1\C(=O)OCC1O (stereo not given in full) [ISOANDROGRAPHOLIDE]
zone of inhibition at 10 µg/mL (Bacillus subtilis): 7 mm
Activity (Staphylococcus aureus): inactive
Activity (Escherichia coli): inactive
Activity (Micrococcus luteus): inactive
Activity (Candida albicans): inactive
Activity ([Candida] sake): inactive
Activity (Aspergillus niger): inactive

C=C1CC[C@@H]2[C@](C)(CO)CCC[C@@]2(C)[C@@H]1CCC1=CCOC1=O [ANDROGRAPANIN]
zone of inhibition at 10 µg/mL (Bacillus subtilis): 7 mm
Activity (Staphylococcus aureus): inactive
Activity (Escherichia coli): inactive
Activity (Micrococcus luteus): inactive
Activity (Candida albicans): inactive
Activity ([Candida] sake): inactive
Activity (Aspergillus niger): inactive

C=C1CC[C@@H]2[C@](C)(CO)[C@H](O)CC[C@@]2(C)[C@@H]1C/C=C1/C(=O)OC[C@H]1O
Activity (Bacillus subtilis): inactive
Activity (Staphylococcus aureus): inactive
Activity (Escherichia coli): inactive
Activity (Micrococcus luteus): inactive
Activity (Candida albicans): inactive
Activity ([Candida] sake): inactive
Activity (Aspergillus niger): inactive

C[C@]1(CO)[C@H]2CC[C@H](CO)[C@@H](CCC3=CCOC3=O)[C@]2(C)CC[C@H]1O
Activity (Bacillus subtilis): inactive
Activity (Staphylococcus aureus): inactive
Activity (Escherichia coli): inactive
Activity (Micrococcus luteus): inactive
Activity (Candida albicans): inactive
Activity ([Candida] sake): inactive
Activity (Aspergillus niger): inactive

C=C1CC[C@@H]2[C@](C)(CO[C@@H]3O[C@H](CO)[C@@H](O)[C@H](O)[C@H]3O)[C@H](O)CC[C@@]2(C)[C@@H]1/C=C/C1=CCOC1=O
Activity (Bacillus subtilis): inactive
Activity (Staphylococcus aureus): inactive
Activity (Escherichia coli): inactive
Activity (Micrococcus luteus): inactive
Activity (Candida albicans): inactive
Activity ([Candida] sake): inactive
Activity (Aspergillus niger): inactive

C=C1CC[C@@H]2[C@](C)(CO)[C@H](O)CC[C@@]2(C)[C@@H]1CCC1=CCOC1=O
Activity (Bacillus subtilis): inactive
Activity (Staphylococcus aureus): inactive
Activity (Escherichia coli): inactive
Activity (Micrococcus luteus): inactive
Activity (Candida albicans): inactive
Activity ([Candida] sake): inactive
Activity (Aspergillus niger): inactive

C=C1CC[C@@H]2C(C)(C)[C@H](O[C@@H]3O[C@H](CO)[C@@H](O)[C@H](O)[C@H]3O)CC[C@@]2(C)[C@@H]1CCC1=CCOC1=O
Activity (Bacillus subtilis): inactive
Activity (Staphylococcus aureus): inactive
Activity (Escherichia coli): inactive
Activity (Micrococcus luteus): inactive
Activity (Candida albicans): inactive
Activity ([Candida] sake): inactive
Activity (Aspergillus niger): inactive

C=C1CC[C@@H]2[C@](C)(CO[C@@H]3O[C@H](CO)[C@@H](O)[C@H](O)[C@H]3O)[C@H](O)CC[C@@]2(C)[C@@H]1C/C=C1/C(=O)OC[C@H]1O
Activity (Bacillus subtilis): inactive
Activity (Staphylococcus aureus): inactive
Activity (Escherichia coli): inactive
Activity (Micrococcus luteus): inactive
Activity (Candida albicans): inactive
Activity ([Candida] sake): inactive
Activity (Aspergillus niger): inactive
